High-throughput results: PubChem, The Scripps Research Institute Molecular Screening Center
Most compounds without a hit are left out; they make up all but 2.5% or so of the library.
GSTO1 counter – counter-screen for RBBP9 inhibitors: inhibitors of human GSTO1; P78417; recombinant GSTO1, activity-based probe fluorescence polarization; inhibition, % at 5.96 µM; hit rate 1.1% among 300,000; AID 1974;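 active means inhibition above the campaign mean inhibition plus 3 SD, cut at about 35% in these data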;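 further: 0% = GSTO1-1 with DMSO and 100% = wells lacking GSTO1-1 enzyme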
Target sequence (P78417 whole entry, looked up): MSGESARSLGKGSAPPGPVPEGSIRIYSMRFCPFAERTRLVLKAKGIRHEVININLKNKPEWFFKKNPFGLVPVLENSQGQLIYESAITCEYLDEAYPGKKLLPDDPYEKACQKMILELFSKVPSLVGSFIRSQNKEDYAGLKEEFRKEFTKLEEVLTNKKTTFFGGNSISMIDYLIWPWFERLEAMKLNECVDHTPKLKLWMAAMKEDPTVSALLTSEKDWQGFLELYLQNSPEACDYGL
CTSL1 counter – blocks F. hepatica cathepsin L1 in PFM18AAP counter-screen; inhibition, % at 5.96 µM; hit rate 0.49% among 300,000; AID 1906; recombinant F. hepatica cathepsin L1, Z-Leu-Arg-MCA fluorescence;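 active means inhibition above the mean of all tested compounds plus 3 SD, set per screening campaign, cut at about 17% in these data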;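 further: 0% = plate median of test compound wells and 100% = 1 µM Z-Phe-Ala-diazomethylketone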
TDP2 inh – blocks human TDP2 phosphodiesterase activity. O95551. hit rate 0.34% among 370,000. AID 720702. recombinant TDP2, T5PNP hydrolysis, p-nitrophenol absorbance 415 nm. inhibition, % at 12.8 µM;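 active means inhibition above the mean of all tested compounds plus 3 SD, set per campaign, cut at about 25% in these data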;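 further: 0% = DMSO with enzyme and 100% = buffer with substrate but no TDP2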
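Assay system: recombinant human TDP2 / Reagent: T5PNP substrate at 5 mM, a TopII-DNA adduct mimic / Measured by: epi absorbance from released p-nitrophenol / Evaluation: % inhibition relative to enzyme-containing and enzyme-free wells / Control set: enzyme-free and DMSO wells / Replicates: each compound tested once, singlicate / Schedule: enzyme reaction with compound for 2 h at 37 °C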
PAD4 FP inh – blocks human protein arginine deiminase 4. Q9UM07. recombinant PAD4, RCA probe fluorescence polarization. inhibition, % at 6.36 µM. hit rate 0.41% among 330,000;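 active means percent inhibition above a cutoff equal to the mean of all tested compounds plus 3 SD, cut at about 15% in these data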;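 further: 0% = PAD4 with RCA probe and DMSO and 100% = probe without PAD4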
PRMT1 inh – blocks human protein arginine methyltransferase 1 | Q99873 | recombinant PRMT1, activity-based probe fluorescence polarization | inhibition, % at 2.79 µM | hit rate 1.3% among 370,000;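 active means inhibition above about 21% made by adding two undisclosed values, limit read from the data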
Target sequence (Q99873 whole entry, looked up): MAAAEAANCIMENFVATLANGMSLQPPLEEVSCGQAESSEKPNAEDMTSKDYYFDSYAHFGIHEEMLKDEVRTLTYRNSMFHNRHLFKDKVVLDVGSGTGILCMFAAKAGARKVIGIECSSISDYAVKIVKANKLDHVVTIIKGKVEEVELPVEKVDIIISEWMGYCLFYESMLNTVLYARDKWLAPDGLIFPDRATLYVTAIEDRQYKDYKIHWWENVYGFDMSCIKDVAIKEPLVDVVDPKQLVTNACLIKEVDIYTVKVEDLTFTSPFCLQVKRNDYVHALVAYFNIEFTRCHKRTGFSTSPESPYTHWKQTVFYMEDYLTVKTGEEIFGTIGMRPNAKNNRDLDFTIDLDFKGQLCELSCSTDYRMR
PRMT1 confirm – confirmation of human PRMT1 inhibitors. inhibition, % at 2.79 µM. AID 687036. recombinant His-PRMT1, activity-based probe fluorescence polarization. hit rate 42% among 3,300. shares compounds with PRMT1 inh;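 active means mean inhibition across replicates above the hit cutoff derived for the earlier primary screen, cut at about 22% in these data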
* = called active by the depositor; / = no result given.

SMILES	GSTO1 counter	CTSL1 counter	TDP2 inh	PAD4 FP inh	PRMT1 inh	PRMT1 confirm
CCOC(=O)C1=C(N)n2c(s/c(=C\c3ccco3)c2=O)=C(C(=O)OC(C)C)C1c1ccco1 (centres undefined)	4.2	1.5	3.5	-5.8	42.9*	5.6
COC(=O)[C@]12C[C@H](CC(=O)N3CCN(C(=O)C4CC4)CC3)C(=O)N(Cc3cccc4ccccc34)C1=C[C@H](C(C)(C)C)O[C@@H]2C	/	/	1.0	/	1.0	/
C#CCCN([C@H](C(=O)OC)C(C)C)S(=O)(=O)c1ccccc1Br	/	/	0.3	/	-1.5	/
O=S1(=O)CC(O)C(O)CS1 (centres undefined)	/	/	-1.4	/	81.4*	84.9*
S=c1[nH]nc(Nc2cccc3ccccc23)s1	-2.0	0.1	-11.5	-2.4	54.7*	42.4*
Nc1cc(S(=O)(=O)O)cc2ccc(S(=O)(=O)O)cc12	/	/	20.9	/	35.1*	10.3
C=CCn1c2ccccc2c2n[nH]c(=S)nc21	/	/	-8.5	/	29.5*	4.9
O=C(CC1C(=O)OCC2CCCCN21)Nc1ccccc1C(F)(F)F (centres undefined)	6.5	6.2	-4.6	0.9	47.6*	3.8
Cc1ccc(S(=O)(=O)C=CS(=O)(=O)c2ccc(C)cc2)cc1	/	/	-3.3	/	90.2*	94.7*
Cc1ccc(-c2ccc(/C=C/C(=O)c3ccccc3)o2)cc1	-4.7	41.5*	-5.3	-12.5	31.9*	39.4*
Cc1nc2ccc(NC(=O)c3ccc(F)cc3F)cc2c(=O)[nH]1	/	/	1.8	/	-1.9	/
CCC(=O)NNc1nc2c(F)cccc2s1	-14.4	-2.3	1.4	-2.8	48.6*	-0.4
C[C@H](O)[C@@H]1C(=O)N2CCc3c([nH]c4c(-c5ccc6c(c5)OCO6)cccc34)[C@@H]2C[C@@H]1N(C)C(=O)c1ccccc1F	/	/	-3.4	/	2.8	/
O=C1c2sc3nc4ccccc4n3c2C(=O)N1c1ccccc1Cl	2.4	5.0	4.7	2.9	-0.5	/
CC(C)(C)OC(=O)N[C@@H](COCc1ccccc1)C(=O)N[C@@H](CO)[C@H](O)[C@@H]1C[C@@H]1C(=O)NC1CC1	-0.8	-2.8	-2.8	3.1	-1.2	/
Cc1csc(NC(=O)c2cc(C)nc3ccccc23)n1	-2.6	-1.4	11.1	-2.0	1.7	/
CCN(CC(=O)NC(C)(C)C)C(=O)COc1c(Cl)cc(Cl)c2ccc(C)nc12	6.6	5.7	0.4	-6.8	4.6	/
Cc1ccccc1Nc1n[nH]c(=S)s1	/	/	7.1	/	36.3*	5.7
Cc1ccc(/C=N/N2CCN(Cc3ccc(Cl)cc3)CC2)o1	-3.5	-0.3	7.9	-1.1	41.8*	-6.5
CN1CCc2c(sc3c2C(=O)NC(c2ccco2)N3)C1 (centres undefined)	9.5	1.9	0.4	2.0	26.8*	-0.1
CCC(C)c1c(O)nc(SCC(=O)c2ccccc2)[nH]c1=O (centres undefined)	4.7	0.0	6.1	3.0	52.2*	52.2*
O=C1/C(=C/c2ccco2)SC(=S)N1CCC(=O)N1CCCCC1CCO (centres undefined)	22.1	6.2	16.8	-9.0	26.5*	1.5
COc1ccc(NC(=O)CS(=O)(=O)c2cn(CC(=O)N3CCOCC3)c3ccccc23)cc1OC	2.2	-0.9	-4.4	2.4	34.5*	21.4*
Cc1ccc(NC(=O)CSc2ncc3ccccn23)cc1C	6.3	-4.1	2.6	-6.3	28.0*	19.2
COc1cccc2c(SCC(=O)N/N=C/c3ccccc3)cc(C)nc12	4.2	-0.6	4.4	8.8	46.8*	-2.8
SMILES	GSTO1 counter	CTSL1 counter	TDP2 inh	PAD4 FP inh	PRMT1 inh	PRMT1 confirm
CCOC(=O)C1=C(O)/C(=C\c2ccc(CNS(=O)(=O)c3ccc(Br)cc3)o2)N=C1C	19.1	5.6	-3.3	-3.1	33.6*	15.0
CC(C)NC(=O)N[C@@H]1C[C@@H]2O[C@@H](CO)CC[C@@H]2O[C@@H]1CCc1ccc(-c2ccc(F)cc2)cc1	/	/	-0.6	/	0.8	/
O=C(Nc1ccc(Cl)cc1)C(Cl)C(=O)c1ccccc1 (centres undefined)	-6.9	-1.3	-0.2	2.0	77.5*	78.4*
COC(=O)c1cc(-c2ccc(Cl)s2)c(=O)n2c1CCC2	/	/	4.3	/	0.3	/
COCC(=O)N(c1ccc(C(C)(C)C)cc1)C(C(=O)NC(C)(C)C)c1cccnc1 (centres undefined)	/	/	-6.9	/	2.3	/
CCOc1ccc(-n2c(SCC(=O)c3ccc4ccccc4c3)nnc2-c2ccco2)cc1	/	/	-2.0	/	45.6*	7.9
COC(=O)[C@]12C[C@H](CC(=O)NCCc3ccccc3OC)C(=O)N(Cc3ccc(Cl)cc3Cl)C1=C[C@H](COCc1ccccc1)O[C@@H]2C	/	/	-1.1	/	-0.7	/
O=C(CSc1nccn(-c2ccc(Br)cc2)c1=O)NCc1ccccc1	13.7	6.4	2.3	1.4	19.8	/
O=C(c1ccccc1)N1CC[C@H]2[C@H](CCCN2Cc2ccccc2)C1	/	/	0.5	/	2.3	/
COC(=O)[C@@]1(C)[C@H]2C(=O)N(C)C(=O)[C@H]2[C@H]2CN=C(SCC(=O)c3ccccc3)N21	/	/	-11.9	-0.9	76.4*	80.3*
CCc1oc(C(=O)O)cc1CN(CC)CC	5.0	-1.5	6.5	-6.4	1.0	/
C=CCOC(=O)/C=C/C(=O)NC(N)=O	-3.6	-2.7	-9.7	-0.7	76.5*	69.2*
COc1cccc2c(N/N=C/c3ccccc3)cc(C)nc12	2.2	-2.1	-4.0	-3.2	0.8	/
COc1ccc(OC)c(C2Nc3c(Cl)ccc(C(=O)O)c3C3C=CCC32)c1 (centres undefined)	20.3	-0.5	12.6	-3.3	46.0*	27.9*
CC1CC1C(=O)Nc1nc(-c2cccs2)c(-c2cccs2)s1 (centres undefined)	3.7	1.1	-0.2	3.1	27.2*	9.2
CS(=O)(=O)N1c2ccccc2C[C@H]1Cc1cc2ccccc2o1	/	/	-3.2	/	1.4	/
Cc1ccccc1S(=O)Cc1ccc(C(=O)N2CCN(C3CCCCC3)CC2)o1 (centres undefined)	/	/	4.7	/	-1.7	/
Cc1ccc(S(=O)(=O)SC/C=C/CSS(=O)(=O)c2ccc(C)cc2)cc1	/	/	7.8	/	87.4*	90.6*
c1nc(NCC2CCCCO2)c2cc(-c3ccc4c(c3)OCO4)ccc2n1 (centres undefined)	/	/	8.4	/	-0.2	/
COc1ccc(-c2cc(-c3nnc(SCC(=O)NC4CCCCC4)n3N)[nH]n2)cc1	/	/	4.9	/	-2.4	/
FC(F)(F)c1ccccc1Cc1c(-c2ccco2)nc2c3ccccc3ccn12	/	/	-6.0	/	32.1*	23.4*
CC(=O)Nc1ccc(S(=O)(=O)NCC(=O)NNC(=O)COc2ccccc2Cl)cc1	2.6	-17.5	0.5	0.5	25.2*	22.1*
CC(=O)OCCCNc1cc(SCc2ccco2)c2nonc2c1[N+](=O)[O-]	27.4	0.0	21.5	-2.0	54.0*	13.6
C=CCN1C(=O)[C@@H](CC(=O)NCc2cccc3ccccc23)[C@]2(C(=O)OCC)CCCCC/C=C/12	/	/	-8.3	/	-4.2	/
